# Measurements from ChEMBL document CHEMBL1150802, “Ampicillin-resistant non-beta-lactamase-producing Haemophilus influenzae in Spain: recent emergence of clonal isolates with increased resistance to cefotaxime and cefixime” (2007).
# How the values were obtained:
# Type in all cases: functional
# [1] = tested on: Haemophilus influenzae; test: Antibacterial activity against beta-lactamase nonproducing ampicillin resistant Haemophilus influenzae group IId isolates with acrR mutation by broth microdilution method
# [2] = tested on: Haemophilus influenzae; test: Antibacterial activity against beta-lactamase nonproducing ampicillin susceptible Haemophilus influenzae isolate by broth microdilution method
# How it was run: (§1)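 Clinical isolates were tested by broth microdilution in Haemophilus test medium following CLSI guidelines, with H. influenzae ATCC 49247 as the QC strain. β-Lactamase was detected by chromogenic nitrocefin test. ftsI was PCR-amplified and sequenced across nt 936–1640 (aa 327–540). Classes: BLNAS (no mechanism), BLNAR (ftsI substitutions), BLPAR (β-lactamase only), BLPACR (both). Agents tested were amoxicillin, amoxicillin-clavulanate (2:1), cefaclor, cefuroxime, cefotaxime and cefixime.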
# [3] = tested on: Haemophilus influenzae; test: Antibacterial activity against beta-lactamase producing amoxicillin-clavulanic acid-resistant Haemophilus influenzae isolate assessed as percent resistant isolates by broth microdilution method; how it was run: as §1
# [4] = tested on: Haemophilus influenzae; test: Antibacterial activity against beta-lactamase nonproducing ampicillin susceptible Haemophilus influenzae isolate assessed as percent resistant isolates by broth microdilution method; how it was run: as §1
# [5] = tested on: Haemophilus influenzae; test: Antibacterial activity against beta-lactamase nonproducing ampicillin resistant Haemophilus influenzae group IIc isolates with acrR base C insertion behind nucleotide 496 by broth microdilution method
# [6] = tested on: Haemophilus influenzae; test: (§2) Antibacterial activity against beta-lactamase nonproducing ampicillin resistant Haemophilus influenzae group IIa isolates with acrR aminoacid substitution mutation by broth microdilution method
# [7] = tested on: Haemophilus influenzae; test: Antibacterial activity against beta-lactamase nonproducing ampicillin resistant Haemophilus influenzae isolate assessed as percent resistant isolates by broth microdilution method; how it was run: as §1
# [8] = tested on: Haemophilus influenzae; test: Antibacterial activity against beta-lactamase nonproducing ampicillin resistant Haemophilus influenzae group IIc isolates with acrR baseC insertion mutation by broth microdilution method
# [9] = tested on: Haemophilus influenzae; test: Antibacterial activity against beta-lactamase nonproducing ampicillin resistant Haemophilus influenzae group IIc isolates with acrR aminoacid substitution mutation by broth microdilution method
# [10] = tested on: Haemophilus influenzae; test: Antibacterial activity against beta-lactamase nonproducing ampicillin resistant Haemophilus influenzae isolate assessed as percent susceptible isolates by broth microdilution method; how it was run: as §1
# [11] = tested on: Haemophilus influenzae; test: Antibacterial activity against beta-lactamase nonproducing ampicillin resistant Haemophilus influenzae group I isolates with acrR ATT deletion behind nucleotide 170 by broth microdilution method
# [12] = tested on: Haemophilus influenzae; test: Antibacterial activity against Haemophilus influenzae group IIb isolates with ftsI gene mutation by broth microdilution method; how it was run: as §1
# [13] = tested on: Haemophilus influenzae; test: Antibacterial activity against beta-lactamase nonproducing ampicillin resistant Haemophilus influenzae isolate by broth microdilution method; how it was run: as §1
# [14] = tested on: Haemophilus influenzae; test: Antibacterial activity against beta-lactamase positive ampicillin resistant Haemophilus influenzae isolate by broth microdilution method; how it was run: as §1
# [15] = tested on: Haemophilus influenzae; test: Antibacterial activity against beta-lactamase nonproducing ampicillin resistant Haemophilus influenzae group IIc isolates with acrR base A insertion behind nucleotide 361 by broth microdilution method
# [16] = tested on: Haemophilus influenzae; test: Antibacterial activity against beta-lactamase nonproducing ampicillin resistant Haemophilus influenzae group IIc isolates with acrR TTA>TGA mutation at 425 position by broth microdilution method
# [17] = tested on: Haemophilus influenzae; test: Antibacterial activity against beta-lactamase producing amoxicillin-clavulanic acid-resistant Haemophilus influenzae isolate by broth microdilution method; how it was run: as §1
# [18] = tested on: Haemophilus influenzae; test: Antibacterial activity against beta-lactamase positive ampicillin resistant Haemophilus influenzae isolate assessed as percent resistant isolates by broth microdilution method; how it was run: as §1
# [19] = tested on: Haemophilus influenzae; test: Antibacterial activity against Haemophilus influenzae group IIc isolates with ftsI gene mutation by broth microdilution method; how it was run: as §1
# [20] = tested on: Haemophilus influenzae; test: Antibacterial activity against beta-lactamase nonproducing ampicillin susceptible Haemophilus influenzae isolate assessed as percent susceptible isolates by broth microdilution method
# How it was run: (§3)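 Broth microdilution in Haemophilus test medium per CLSI guidelines on clinical isolates, with H. influenzae ATCC 49247 as quality-control strain; β-lactamase production detected by nitrocefin chromogenic cephalosporin test; isolates classed by β-lactamase status and ftsI (PBP 3) sequencing of amino acids 327 to 540. Agents tested: amoxicillin, amoxicillin-clavulanic acid (2:1), cefaclor, cefuroxime, cefotaxime, cefixime.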
# [21] = tested on: Haemophilus influenzae; test: Antibacterial activity against beta-lactamase nonproducing ampicillin resistant Haemophilus influenzae group IIc isolates with acrR mutation by broth microdilution method
# [22] = tested on: Haemophilus influenzae; test: as §2; remark: listed apart in the source
# [23] = tested on: Haemophilus influenzae; test: Antibacterial activity against Haemophilus influenzae group IIa isolates with ftsI gene mutation by broth microdilution method; how it was run: as §1
# [24] = tested on: Haemophilus influenzae; test: Antibacterial activity against Haemophilus influenzae group IId isolates with ftsI gene mutation by broth microdilution method; how it was run: as §1
# [25] = tested on: Haemophilus influenzae; test: Antibacterial activity against Haemophilus influenzae group III-like isolates with ftsI gene mutation by broth microdilution method; how it was run: as §1
# [26] = tested on: Haemophilus influenzae; test: Antibacterial activity against beta-lactamase producing amoxicillin-clavulanic acid-resistant Haemophilus influenzae isolate assessed as percent susceptible isolates by broth microdilution method; how it was run: as §3
# [27] = tested on: Haemophilus influenzae; test: Antibacterial activity against beta-lactamase nonproducing ampicillin resistant Haemophilus influenzae group IIb isolates with acrR mutation by broth microdilution method
# [28] = tested on: Haemophilus influenzae; test: Antibacterial activity against beta-lactamase nonproducing ampicillin resistant Haemophilus influenzae group IIb isolates with acrR aminoacid substitution mutation by broth microdilution method
# [29] = tested on: Haemophilus influenzae; test: Antibacterial activity against beta-lactamase nonproducing ampicillin resistant Haemophilus influenzae group IIc isolates with acrR TTA>TGA mutation at 521 position by broth microdilution method
# [30] = tested on: Haemophilus influenzae; test: Antibacterial activity against Haemophilus influenzae group I isolates with ftsI gene mutation by broth microdilution method; how it was run: as §1
# [31] = tested on: Haemophilus influenzae; test: Antibacterial activity against beta-lactamase positive ampicillin resistant Haemophilus influenzae isolate assessed as percent susceptible isolates by broth microdilution method; how it was run: as §1
smiles,measurement,setting,value
CC1(C)S[C@@H]2[C@H](NC(=O)[C@H](N)c3ccccc3)C(=O)N2[C@H]1C(=O)O [AMPICILLIN],MIC,[1],1 µg/mL
same,MIC,[2],≤ 0.25 µg/mL
same,MIC50,[2],≤ 0.25 µg/mL
same,MIC90,[2],0.5 µg/mL
same,Activity,[3],100%
same,Activity,[4],1.6%
same,MIC,[5],0.5 µg/mL
same,MIC,[6],4 µg/mL
same,Activity,[7],50.8%
same,MIC,[8],2 µg/mL
same,MIC,[9],2 µg/mL
same,Activity,[10],49.2%
same,MIC,[11],2 µg/mL
same,MIC50,[12],1 µg/mL
same,MIC90,[12],2 µg/mL
same,MIC50,[13],1 µg/mL
same,MIC90,[13],2 µg/mL
same,MIC50,[14],8 µg/mL
same,MIC,[15],1 µg/mL
same,MIC,[16],0.5 µg/mL
same,MIC50,[17],≥ 32 µg/mL
same,MIC90,[17],≥ 32 µg/mL
same,Activity,[18],100%
same,MIC50,[19],2 µg/mL
same,MIC90,[19],2 µg/mL
same,Activity,[20],98.4%
same,MIC,[21],1 µg/mL
same,MIC,[22],1 µg/mL
same,MIC50,[23],2 µg/mL
same,MIC90,[23],4 µg/mL
same,MIC,[24],0.5 µg/mL
same,MIC50,[24],0.5 µg/mL
same,MIC90,[24],2 µg/mL
same,MIC50,[25],1 µg/mL
same,MIC90,[25],2 µg/mL
same,Activity,[26],0%
same,MIC,[27],1 µg/mL
same,MIC,[28],2 µg/mL
same,MIC,[29],2 µg/mL
same,MIC,[30],0.5 µg/mL
same,MIC50,[30],0.5 µg/mL
same,MIC90,[30],2 µg/mL
N[C@@H](C(=O)N[C@@H]1C(=O)N2C(C(=O)O)=C(Cl)CS[C@H]12)c1ccccc1 [CEFACLOR ANHYDROUS],MIC50,[2],2 µg/mL
same,MIC90,[2],4 µg/mL
same,Activity,[3],24.3%
same,Activity,[4],0%
same,Activity,[7],12.1%
same,Activity,[10],87.9%
same,MIC50,[12],4 µg/mL
same,MIC50,[13],4 µg/mL
same,MIC50,[14],4 µg/mL
same,MIC90,[14],8 µg/mL
same,MIC50,[17],4 µg/mL
same,MIC90,[17],≥ 16 µg/mL
same,Activity,[18],8.9%
same,MIC50,[19],8 µg/mL
same,Activity,[20],100%
same,Activity,[31],91.1%
same,MIC50,[23],8 µg/mL
same,MIC50,[24],2 µg/mL
same,MIC90,[24],8 µg/mL
same,MIC50,[25],4 µg/mL
same,Activity,[26],75.7%
same,MIC,[30],2 µg/mL
same,MIC50,[30],2 µg/mL
same,MIC90,[30],8 µg/mL
